Several values for one entry are separate records, joined by “and”; a condition that tells them apart may be missing. Identical values can stand only once.
Key:
Format in all cases: functional, Urine
Rattus norvegicus [1] = assay: Total Cl- milliequivalents excretion in diuretic test at the dose of 25 mg/kg
Outline: (§1)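 Male Sprague–Dawley rats (195–225 g) were fasted and deprived of water for 18 h. The compound was given orally, dissolved in 25 mL/kg saline; controls got saline alone. Groups of eight were housed as pairs in metabolism cages. Urine volume was read at 2 and 5 h, with total Na+, Cl− and K+ mequiv excreted. Values are mean ± SEM, N = 8.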

Rattus norvegicus [2] = assay: Diuretic activity by measuring the urinary output at the dose of 25 mg/kg; outline: as §1
Rattus norvegicus [3] = assay: Total K+ milliequivalents excretion in diuretic test at the dose of 25 mg/kg; outline: as §1
Rattus norvegicus [4] = assay: Diuretic activity by measuring the urinary output at the dose of 50 mg/kg
Outline: (§2)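 Groups of eight male Sprague–Dawley-derived rats, fasted 18 h with water ad libitum, received oral doses by dosing needle in 5% acacia–isotonic saline; the vehicle served as control. Rats were placed in metabolism cages with no food or water, and urine was collected for 5 h. Bladders were then emptied by pulling at the tail base (modified Lipschitz method).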

Rattus norvegicus [5] = assay: Total Cl- milliequivalents excretion in diuretic test at the dose of 50 mg/kg
Rattus norvegicus [6] = assay: Total Na+ milliequivalents excretion in diuretic test at the dose of 25 mg/kg; outline: as §1
Rattus norvegicus [7] = assay: Diuretic activity by measuring the urinary output at the dose of 100 mg/kg; outline: as §2
Rattus norvegicus [8] = assay: Diuretic activity by measuring the urinary output at the dose of 400 mg/kg; outline: as §2
Rattus norvegicus [9] = assay: Diuretic activity by measuring the urinary output at the dose of 75 mg/kg; outline: as §2
Rattus norvegicus [10] = assay: Total Na+ milliequivalents excretion in diuretic test at the dose of 75 mg/kg; conditions: 75 mg/kg
Rattus norvegicus [11] = assay: Total Cl- milliequivalents excretion in diuretic test at the dose of 75 mg/kg
Rattus norvegicus [12] = assay: Diuretic activity by measuring the urinary output after 5 hr at the dose of 25 mg/kg
Outline: (§3)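 Male Sprague–Dawley rats (195–225 g) were fasted and deprived of water for 18 h, then dosed orally with compound dissolved in 25 mL/kg saline. Controls got 25 mL/kg saline alone. Groups of eight were used, housed two rats per metabolism cage right after dosing. Urine volume was collected at 2 h and 5 h after dosing. Values are mean ± SEM per cage pair, N = 8.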

Rattus norvegicus [13] = assay: Diuretic activity by measuring the urinary output after 2 hr at the dose of 25 mg/kg; outline: as §3
Rattus norvegicus [14] = assay: Total K+ milliequivalents excretion in diuretic test at the dose of 27 mg/kg
Outline: (§4)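 Oral dosing was in 25 mL/kg saline to male Sprague–Dawley rats (195–225 g) after 18 h without food or water, with saline-only controls. Groups of eight were kept two per metabolism cage. Urinary Na+, Cl− and K+ were reported as total mequiv excreted, with electrolyte analysis done externally. Values are mean ± SEM of two rats per cage, N = 8.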

Rattus norvegicus [15] = assay: Total Cl- milliequivalents excretion in diuretic test at the dose of 9 mg/kg; outline: as §4
Rattus norvegicus [16] = assay: Diuretic activity by measuring the urinary output after 2 hr at the dose of 9 mg/kg; outline: as §3
Rattus norvegicus [17] = assay: Diuretic activity by measuring the urinary output after 2 hr at the dose of 81 mg/kg; outline: as §3
Rattus norvegicus [18] = assay: Total Na+ milliequivalents excretion in diuretic test at the dose of 3 mg/kg; outline: as §4
Rattus norvegicus [19] = assay: Total K+ milliequivalents excretion in diuretic test at the dose of 81 mg/kg; outline: as §4
Rattus norvegicus [20] = assay: Total Na+ milliequivalents excretion in diuretic test at the dose of 9 mg/kg; outline: as §4
Rattus norvegicus [21] = assay: Diuretic activity by measuring the urinary output after 5 hr at the dose of 81 mg/kg; outline: as §3
Rattus norvegicus [22] = assay: Diuretic activity by measuring the urinary output after 5 hr at the dose of 27 mg/kg; outline: as §3
Rattus norvegicus [23] = assay: Total K+ milliequivalents excretion in diuretic test at the dose of 3 mg/kg; outline: as §4
Rattus norvegicus [24] = assay: Diuretic activity by measuring the urinary output after 5 hr at the dose of 9 mg/kg; outline: as §3
Rattus norvegicus [25] = assay: Diuretic activity by measuring the urinary output after 5 hr at the dose of 3 mg/kg; outline: as §3
Rattus norvegicus [26] = assay: Total K+ milliequivalents excretion in diuretic test at the dose of 9 mg/kg; outline: as §4
Rattus norvegicus [27] = assay: Total Na+ milliequivalents excretion in diuretic test at the dose of 27 mg/kg; outline: as §4
Rattus norvegicus [28] = assay: Diuretic activity by measuring the urinary output after 2 hr at the dose of 27 mg/kg; outline: as §3
Rattus norvegicus [29] = assay: Total Cl- milliequivalents excretion in diuretic test at the dose of 81 mg/kg; outline: as §4
Rattus norvegicus [30] = assay: Diuretic activity by measuring the urinary output after 2 hr at the dose of 3 mg/kg; outline: as §3
Rattus norvegicus [31] = assay: Total Cl- milliequivalents excretion in diuretic test at the dose of 3 mg/kg; outline: as §4
Rattus norvegicus [32] = assay: Total Na+ milliequivalents excretion in diuretic test at the dose of 81 mg/kg; outline: as §4
Rattus norvegicus [33] = assay: Total Cl- milliequivalents excretion in diuretic test at the dose of 27 mg/kg; outline: as §4

Cn1cccc1C1NC(=O)c2cccnc2N1 (stereo unspecified)
Excretion (Rattus norvegicus [1]): 1.4 m equiv
Control (Rattus norvegicus [2]): 124%
Excretion (Rattus norvegicus [3]): 0.3 m equiv
Control (Rattus norvegicus [4]): 113%
Excretion (Rattus norvegicus [5]): 1 m equiv
Excretion (Rattus norvegicus [6]): 1.5 m equiv

O=C1NC(c2ccco2)Nc2ncccc21 (stereo unspecified)
Control (Rattus norvegicus [2]): 121%
Control (Rattus norvegicus [7]): 194%
Control (Rattus norvegicus [8]): 193%

O=C1NC(c2ccc(C(F)(F)F)cc2)Nc2ncccc21 (stereo unspecified)
Excretion (Rattus norvegicus [1]): 1.4 m equiv
Control (Rattus norvegicus [2]): 106%
Excretion (Rattus norvegicus [3]): 0.4 m equiv
Control (Rattus norvegicus [9]): 98%
Excretion (Rattus norvegicus [10]): 1.2 m equiv and 0.4 m equiv
Excretion (Rattus norvegicus [11]): 1.3 m equiv
Excretion (Rattus norvegicus [6]): 1.3 m equiv

CN1C(=O)c2cccnc2NC1c1ccco1 (stereo unspecified)
Excretion (Rattus norvegicus [1]): 1.8 m equiv
Control (Rattus norvegicus [2]): 209%
Excretion (Rattus norvegicus [3]): 0.8 m equiv
Control (Rattus norvegicus [7]): 233%
Excretion (Rattus norvegicus [12]): 12.2 mL
Excretion (Rattus norvegicus [13]): 4.6 mL
Excretion (Rattus norvegicus [6]): 1.8 m equiv
Control (Rattus norvegicus [8]): 95%

CC(C)c1ccc(C2NC(=O)c3cccnc3N2)cc1 (stereo unspecified)
Excretion (Rattus norvegicus [1]): 1.6 m equiv
Control (Rattus norvegicus [2]): 137%
Excretion (Rattus norvegicus [3]): 0.6 m equiv
Control (Rattus norvegicus [9]): 114%
Excretion (Rattus norvegicus [10]): 1.3 m equiv and 0.6 m equiv
Excretion (Rattus norvegicus [11]): 1.4 m equiv
Excretion (Rattus norvegicus [6]): 1.5 m equiv

O=C1NC(c2cc(Br)co2)Nc2ncccc21 (stereo unspecified)
Control (Rattus norvegicus [2]): 101%
Control (Rattus norvegicus [7]): 94%
Control (Rattus norvegicus [8]): 110%

Oc1nc(-c2ccco2)nc2ncccc12
Control (Rattus norvegicus [2]): 167%
Control (Rattus norvegicus [7]): 212%
Control (Rattus norvegicus [8]): 36%

O=C1NC(c2cccnc2)Nc2[nH]cnc21 (stereo unspecified)
Excretion (Rattus norvegicus [1]): 1.3 m equiv
Control (Rattus norvegicus [2]): 138%
Excretion (Rattus norvegicus [3]): 0.6 m equiv
Excretion (Rattus norvegicus [6]): 1.4 m equiv

O=C1NC(c2cccnc2)Nc2ncccc21 (stereo unspecified)
Excretion (Rattus norvegicus [14]): 0.6 m equiv
Excretion (Rattus norvegicus [15]): 1.3 m equiv
Excretion (Rattus norvegicus [16]): 3 mL
Excretion (Rattus norvegicus [17]): 6 mL
Excretion (Rattus norvegicus [1]): 2.8 m equiv
Excretion (Rattus norvegicus [18]): 1.4 m equiv
Excretion (Rattus norvegicus [19]): 0.4 m equiv
Excretion (Rattus norvegicus [20]): 1.1 m equiv
Excretion (Rattus norvegicus [21]): 19.6 mL
Excretion (Rattus norvegicus [22]): 20.1 mL
Control (Rattus norvegicus [2]): 221%
Excretion (Rattus norvegicus [23]): 0.4 m equiv
Excretion (Rattus norvegicus [24]): 7.6 mL
Excretion (Rattus norvegicus [3]): 0.6 m equiv
Excretion (Rattus norvegicus [25]): 8.1 mL
Control (Rattus norvegicus [7]): 220%
Excretion (Rattus norvegicus [26]): 0.4 m equiv
Excretion (Rattus norvegicus [27]): 2.2 m equiv
Excretion (Rattus norvegicus [28]): 10.4 mL
Excretion (Rattus norvegicus [12]): 21 mL
Excretion (Rattus norvegicus [29]): 2.6 m equiv
Excretion (Rattus norvegicus [30]): 4.4 mL
Excretion (Rattus norvegicus [31]): 1.6 m equiv
Excretion (Rattus norvegicus [13]): 8 mL
Excretion (Rattus norvegicus [6]): 2.5 m equiv
Control (Rattus norvegicus [8]): 185%
Excretion (Rattus norvegicus [32]): 2.6 m equiv
Excretion (Rattus norvegicus [33]): 2.6 m equiv

CN1C(=O)c2cccnc2NC1c1cccnc1 (stereo unspecified)
Control (Rattus norvegicus [9]): 149%
Excretion (Rattus norvegicus [11]): 1.7 m equiv

— ChEMBL document CHEMBL1122172, “Syntheses and diuretic activity of 1,2-dihydro-2-(3-pyridyl)-3H-pyrido[2,3-d]pyrimidin-4-one and related compounds” (1982)
